Data: ChEMBL document CHEMBL1221179, “An shRNA barcode screen provides insight into cancer cell vulnerability to MDM2 inhibitors” (2006)
Calls of active or inactive are those of the source. The calls are words filed in the database; no cut-off is given here.

Assays:
MCF7 [1] = experiment: Induction of cell cycle arrest in human MCF7 cells transfected with p53-targeting iRNA-based shRNA at 4 uM after 14 days by BrdU incorporation assay; format: functional
MCF7 [2] = experiment: Induction of cell cycle arrest in human MCF7 cells transfected hnRNPK-targeting iRNA-based shRNA at 4 uM after 14 days by BrdU incorporation assay; format: functional
MCF7 [3] = experiment: Antiproliferative activity against human MCF7 cells at 4 uM after 14 days by coomassie staining; format: functional, cell-based
Method in brief: (§1)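 Retrovirally transduced shRNA (GFP control, p53, or two independent 53BP1 hairpins in pRETROSUPER); cells grown in DMEM with 10% fetal calf serum at 37 °C, 5% CO2; left untreated or given 4 µM nutlin-3 for 14 days; cell density shown by Coomassie staining, morphology inspected.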

MCF7 [4] = experiment: Antiproliferative activity against human MCF7 cells assessed as appearance of flattened phenotype at 4 uM after 14 days by coomassie staining; format: functional, cell-based; method in brief: as §1
MCF7 [5] = experiment: Antiproliferative activity against human MCF7 cells transfected with p53-targeting iRNA-based shRNA assessed as effect on cellular morphology at 4 uM after 14 days by coomassie staining; format: functional, cell-based; method in brief: as §1
A549 = experiment: Antiproliferative activity against human A549 cells transfected with 53BP1-targeting iRNA-based shRNA assessed as effect on cellular morphology at 4 uM after 14 days by coomassie staining; format: functional, cell-based; method in brief: as §1
MCF7 [6] = experiment: Induction of cell cycle arrest in human MCF7 cells p53-targeting iRNA-based shRNA assessed as accumulation at S phase at 4 uM after 48 hrs by BrdU incorporation assay; format: functional
Method in brief: (§2)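 MCF-7 carrying shRNA against GFP (control), p53 or 53BP1, untreated or given 4 µM nutlin-3 for 48 h; 10 µM BrdU pulse 30 min before harvest; ethanol fixation, HCl-Triton permeabilization, borate neutralization; anti-BrdU plus FITC secondary, propidium iodide with RNase; 10,000 cells per sample by flow cytometry; S-phase percentage = BrdU-positive fraction.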

MCF7 [7] = experiment: Induction of cell cycle arrest in human MCF7 cells 53BP1-targeting iRNA-based shRNA assessed as accumulation at S phase at 4 uM after 48 hrs by BrdU incorporation assay; format: functional; method in brief: as §2
MCF7 [8] = experiment: Induction of p53 expression in human MCF7 cells transfected with 53BP1-targeting iRNA-based shRNA by Western blot analysis; format: functional, cell-based
Method in brief: (§3)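 MCF-7 expressing GFP control shRNA or either of two 53BP1 shRNAs; lysates immunoblotted for 53BP1, p53 (DO-1), p21 (C19) and MDM2 (2A10, SMP14) after SDS-PAGE transfer to nitrocellulose.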

MCF7 [9] = experiment: Induction of p53 expression in human MCF7 cells by Western blot analysis; format: functional, cell-based; method in brief: as §3
MCF7 [10] = experiment: Induction of CDKN1A gene expression in human MCF7 cells transfected with 53BP1-targeting iRNA-based shRNA by Western blot analysis; format: functional, cell-based; method in brief: as §3
MCF7 [11] = experiment: Induction of p53 expression in human MCF7 cells assessed as increase in p21CIP1 level after 18 hrs by Western blot method in presence of 2.5 mM caffeine; format: functional, cell-based
Method in brief: (§4)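 MCF-7 pretreated 12 h with 2.5 mM caffeine (or not), then exposed to increasing nutlin-3 concentrations for 18 h; lysates run on SDS-PAGE, blotted to nitrocellulose and probed for p53 (DO-1) and p21 (C19).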

MCF7 [12] = experiment: Induction of p53 accumulation in human MCF7 cells after 18 hrs by Western blot analysis in presence of 2.5 mM caffeine; format: functional, cell-based; method in brief: as §4
BJ [13] = experiment: Induction of p21CIP1 expression in irradiated human BJ cells at 3 uM by Western blot analysis; format: functional, cell-based
Method in brief: (§5)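 Normal BJ fibroblasts, with or without 2 Gy irradiation, treated with increasing nutlin-3 concentrations; SDS-PAGE and nitrocellulose immunoblot for p53 stabilization and p21 induction.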

MCF7 [14] = experiment: Induction of apoptosis in human MCF7 cells transfected with p53-targeting iRNA-based shRNA at 4 uM after 14 days by BrdU incorporation assay; format: functional, cell-based
MCF7 [15] = experiment: Antiproliferative activity against human MCF7 cells transfected with 53BP1-targeting iRNA-based shRNA assessed as effect on cellular morphology at 4 uM after 14 days by coomassie staining; format: functional, cell-based; method in brief: as §1
MCF7 [16] = experiment: Induction of apoptosis in human MCF7 cells co-transfected with 53BP1-targeting iRNA-based shRNA at 4 uM after 14 days by BrdU incorporation assay; format: functional, cell-based
BJ [17] = experiment: Induction of p21 expression in irradiated human BJ cells at 3 uM by Western blot analysis; format: functional, cell-based; method in brief: as §5
MCF7 [18] = experiment: Induction of cell cycle arrest in human MCF7 cells transfected with 53BP1-targeting iRNA-based shRNA at 4 uM after 48 hrs by BrdU incorporation assay

In the case of COc1ccc(C2=N[C@@H](c3ccc(Cl)cc3)[C@@H](c3ccc(Cl)cc3)N2C(=O)N2CCNC(=O)C2)c(OC(C)C)c1 [NUTLIN-3], the Activity (MCF7 [1]) is reported as “Active”, the Activity (MCF7 [2]) is reported as “Active” and the Activity (MCF7 [3]) is reported as “Active”. For the same molecule, the Activity (MCF7 [4]) was “Active”, the Activity (MCF7 [5]) was “inactive” and the Activity (A549) was “inactive”. For the same molecule, the Activity (MCF7 [6]) was 29%, the Activity (MCF7 [7]) was 17% and the Activity (MCF7 [8]) was “Active”. The Activity (MCF7 [9]) was “Active”, the Activity (MCF7 [10]) was “inactive” and the Activity (MCF7 [11]) was “inactive”. For the same molecule, the Activity (MCF7 [12]) was “Active”, the Activity (BJ [13]) was “Active” and the Activity (MCF7 [14]) was “inactive”. The Activity (MCF7 [15]) was “inactive”, the Activity (MCF7 [16]) was “inactive” and the Activity (BJ [17]) was “Active”. For the same molecule, the Activity (MCF7 [18]) was “Active”.
